Our source for the IC50, Tm and inhibition values is ChEMBL document CHEMBL5120742, “Multi-target weapons: diaryl-pyrazoline thiazolidinediones simultaneously targeting VEGFR-2 and HDAC cancer hallmarks” (RSC Med Chem, 2021).

Active and inactive are the calls of the source. No cut-off for these calls is given here. A value given as a limit tells only on which side of the number the result lay.

Data set [1] has as its target T1, Histone deacetylase 7 (Homo sapiens, UniProt Q8WUI4).
T1 sequence (Q8WUI4 whole entry): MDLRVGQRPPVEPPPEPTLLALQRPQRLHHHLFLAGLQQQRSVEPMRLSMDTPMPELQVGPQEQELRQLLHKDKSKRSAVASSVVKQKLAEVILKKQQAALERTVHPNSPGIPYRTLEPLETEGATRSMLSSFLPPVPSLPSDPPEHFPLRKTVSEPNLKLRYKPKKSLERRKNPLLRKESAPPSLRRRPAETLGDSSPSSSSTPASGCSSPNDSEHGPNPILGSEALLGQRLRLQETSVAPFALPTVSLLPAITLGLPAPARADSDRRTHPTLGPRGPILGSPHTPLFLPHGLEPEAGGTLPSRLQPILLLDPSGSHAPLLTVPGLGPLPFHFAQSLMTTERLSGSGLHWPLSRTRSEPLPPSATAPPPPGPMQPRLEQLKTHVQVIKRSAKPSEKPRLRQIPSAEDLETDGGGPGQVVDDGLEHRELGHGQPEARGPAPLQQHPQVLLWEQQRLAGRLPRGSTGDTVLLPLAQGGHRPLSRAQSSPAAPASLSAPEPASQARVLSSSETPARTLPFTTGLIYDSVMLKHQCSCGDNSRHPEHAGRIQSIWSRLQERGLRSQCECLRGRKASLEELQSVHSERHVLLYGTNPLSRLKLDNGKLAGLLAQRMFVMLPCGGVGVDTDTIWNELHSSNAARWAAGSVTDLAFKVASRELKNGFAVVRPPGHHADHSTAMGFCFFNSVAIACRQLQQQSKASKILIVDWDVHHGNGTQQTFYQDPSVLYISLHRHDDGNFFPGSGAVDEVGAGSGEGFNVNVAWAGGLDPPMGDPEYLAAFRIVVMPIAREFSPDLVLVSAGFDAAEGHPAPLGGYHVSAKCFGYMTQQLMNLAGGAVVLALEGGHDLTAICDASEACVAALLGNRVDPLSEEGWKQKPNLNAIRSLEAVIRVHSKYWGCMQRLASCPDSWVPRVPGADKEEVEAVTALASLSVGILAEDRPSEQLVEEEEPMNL
In words: Inhibition of recombinant human N-terminal GST-tagged HDAC7 (518 to end residues) expressed in baculovirus infected sf9 insect cells using BocLys(trifluoroacetyl)-AMC as substrate incubated for 30 mins by fluorescence assay. The essentials:
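Recombinant HDAC7 was tested in a two-step fluorogenic assay. Boc-Lys(trifluoroacetyl)-AMC serves as substrate, then trypsin releases the fluorophore.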

The nature of data set [2]: Cytotoxicity against HUVEC cells assessed as reduction in cell viability after 96 hrs by MTT assay. Particulars: human.
Data set [3] concerns the target Histone deacetylase 4 (Homo sapiens, UniProt P56524). The experiment in a line: Binding affinity to recombinant human N-terminal His6-SUMO-tagged C-terminal SII-tagged HDAC4 expressed in Escherichia coli (BL21) DE3 pLysS cells assessed as melting temperature at 100 uM for 15 mins by thermal shift assay. The essentials:
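HDAC4 catalytic domain (His6-SUMO/SII, E. coli) at 3 µM was mixed with 100 µM compound in DMSO and held 15 min at 30 °C, then 60 min more at 30 °C. Temperature was stepped by 2 °C with 10 min holds and samples were taken at each step. Samples were centrifuged at 18000g, 4 °C, and the soluble protein was run on SDS-PAGE. Band intensities were fitted to a logistic function, and Tm is the inflection point.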

Data set [4] is filed under the species Gallus gallus. The experiment in a line: Inhibition of angiogenesis in chicken chorioallantoic membrane assessed as reduction in number of branching capillaries at 1 to 10 ug/ul after 12 days in presence of human VEGF by stereomicroscopic analysis. Particulars: Embryo, dose 1-10 µg/microl, time 12.0 day.
The target of data set [5] is T2, Vascular endothelial growth factor receptor 2 (Homo sapiens, UniProt P35968). In words: Inhibition of human VEGFR2 in HUVEC cells assessed as reduction in VEGFR2 phosphorylation at 10 uM incubated for 30 mins by anti-phospho VEGF Tyr 1175 antibody based assay relative to control. The data set is classed as cell-based. The essentials:
(§1)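 HUVECs were seeded at 4000–5000 per well in DMEM with 10% FCS for 12 h, then held 24 h in serum. Compound (10 µM) was added with serum for 30 min at 37 °C. Cells were fixed in 4% formaldehyde and probed with anti-phospho-VEGFR Tyr1175 (1:1000), then an HRP secondary (1:5000). TMB signal was stopped with 2N H2SO4 and read at 450 nm. Percent inhibition is normalized to control.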

For data set [6], the target named is T2, Vascular endothelial growth factor receptor 2. The experiment in a line: Inhibition of human VEGFR2 in HUVEC cells assessed as reduction in VEGFR2 phosphorylation incubated for 30 mins by anti-phospho VEGF Tyr 1175 antibody based assay. In kind it is cell-based. The essentials: as §1
Data set [7] relates to HT-29. The experiment in a line: Antiproliferative activity against human HT-29 cells assessed as reduction in cell viability after 48 hrs by MTT assay. The data set is classed as functional, cell-based. Particulars: HT-29, 48 h. The essentials:
(§2)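 MCF-7, K562, A549 and HT-29 lines were seeded in 96-well plates and kept overnight at 37 °C, 5% CO2, 95% humidity. They were then exposed to six concentrations (100 to 2.5) for 48 h. After PBS washes, MTT was added for 4 h at 37 °C and formazan was dissolved in DMSO. Absorbance was read at 570 nm. Survival is mean OD of treated wells over the negative control, and IC50 was derived from that.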

Data set [8] relates to A549. The experiment in a line: Antiproliferative activity against human A549 cells assessed as reduction in cell viability after 48 hrs by MTT assay. In kind it is functional, cell-based. Conditions: A549, 48 h. The essentials: as §2
Data set [9] relates to K562. In words: Antiproliferative activity against human K562 cells assessed as reduction in cell viability after 48 hrs by MTT assay. Conditions: K562, 48 h. The data set is classed as functional, cell-based. The essentials:
as §2

Data set [10] relates to MCF7. The experiment in a line: Antiproliferative activity against human MCF7 cells assessed as reduction in cell viability after 48 hrs by MTT assay. In kind it is functional, cell-based. Particulars: MCF7, 48 h. The essentials:
as §2

T2 sequence (P35968 whole entry): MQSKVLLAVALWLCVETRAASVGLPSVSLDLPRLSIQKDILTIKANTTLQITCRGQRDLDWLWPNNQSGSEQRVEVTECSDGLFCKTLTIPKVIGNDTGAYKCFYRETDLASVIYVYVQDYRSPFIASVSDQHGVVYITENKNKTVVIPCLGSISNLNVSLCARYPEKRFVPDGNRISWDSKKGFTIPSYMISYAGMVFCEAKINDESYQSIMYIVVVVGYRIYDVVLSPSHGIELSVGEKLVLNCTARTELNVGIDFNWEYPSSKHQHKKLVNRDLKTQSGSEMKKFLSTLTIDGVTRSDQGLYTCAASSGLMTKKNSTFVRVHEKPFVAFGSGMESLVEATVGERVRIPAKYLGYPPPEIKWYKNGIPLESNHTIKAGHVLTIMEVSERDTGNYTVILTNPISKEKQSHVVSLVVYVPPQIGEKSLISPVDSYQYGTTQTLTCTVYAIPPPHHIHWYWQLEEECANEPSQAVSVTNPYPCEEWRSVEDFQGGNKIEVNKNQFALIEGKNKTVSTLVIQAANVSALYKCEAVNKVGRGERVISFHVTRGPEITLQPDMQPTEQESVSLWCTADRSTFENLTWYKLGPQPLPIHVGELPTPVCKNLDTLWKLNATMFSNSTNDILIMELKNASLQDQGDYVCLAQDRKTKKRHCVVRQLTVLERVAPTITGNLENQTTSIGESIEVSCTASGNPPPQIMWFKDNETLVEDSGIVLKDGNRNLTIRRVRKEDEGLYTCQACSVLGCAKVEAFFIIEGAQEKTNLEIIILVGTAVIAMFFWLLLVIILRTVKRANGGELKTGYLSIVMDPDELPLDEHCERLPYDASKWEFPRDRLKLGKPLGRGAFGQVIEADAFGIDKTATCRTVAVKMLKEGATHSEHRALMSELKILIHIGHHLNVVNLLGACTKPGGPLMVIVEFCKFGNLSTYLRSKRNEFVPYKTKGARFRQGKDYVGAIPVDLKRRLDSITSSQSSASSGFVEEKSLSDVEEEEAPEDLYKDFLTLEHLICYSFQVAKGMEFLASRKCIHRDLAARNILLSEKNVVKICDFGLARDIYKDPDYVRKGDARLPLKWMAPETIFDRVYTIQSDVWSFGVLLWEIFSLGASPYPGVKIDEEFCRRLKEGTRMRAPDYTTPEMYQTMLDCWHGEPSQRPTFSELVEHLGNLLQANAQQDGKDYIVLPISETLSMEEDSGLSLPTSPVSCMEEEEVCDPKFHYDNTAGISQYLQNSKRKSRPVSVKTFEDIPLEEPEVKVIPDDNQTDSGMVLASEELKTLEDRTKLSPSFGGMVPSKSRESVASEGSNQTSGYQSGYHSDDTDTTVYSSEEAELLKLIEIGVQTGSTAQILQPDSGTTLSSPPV
Chain of Histone deacetylase 4 (P56524 whole entry, the tested form may be a part): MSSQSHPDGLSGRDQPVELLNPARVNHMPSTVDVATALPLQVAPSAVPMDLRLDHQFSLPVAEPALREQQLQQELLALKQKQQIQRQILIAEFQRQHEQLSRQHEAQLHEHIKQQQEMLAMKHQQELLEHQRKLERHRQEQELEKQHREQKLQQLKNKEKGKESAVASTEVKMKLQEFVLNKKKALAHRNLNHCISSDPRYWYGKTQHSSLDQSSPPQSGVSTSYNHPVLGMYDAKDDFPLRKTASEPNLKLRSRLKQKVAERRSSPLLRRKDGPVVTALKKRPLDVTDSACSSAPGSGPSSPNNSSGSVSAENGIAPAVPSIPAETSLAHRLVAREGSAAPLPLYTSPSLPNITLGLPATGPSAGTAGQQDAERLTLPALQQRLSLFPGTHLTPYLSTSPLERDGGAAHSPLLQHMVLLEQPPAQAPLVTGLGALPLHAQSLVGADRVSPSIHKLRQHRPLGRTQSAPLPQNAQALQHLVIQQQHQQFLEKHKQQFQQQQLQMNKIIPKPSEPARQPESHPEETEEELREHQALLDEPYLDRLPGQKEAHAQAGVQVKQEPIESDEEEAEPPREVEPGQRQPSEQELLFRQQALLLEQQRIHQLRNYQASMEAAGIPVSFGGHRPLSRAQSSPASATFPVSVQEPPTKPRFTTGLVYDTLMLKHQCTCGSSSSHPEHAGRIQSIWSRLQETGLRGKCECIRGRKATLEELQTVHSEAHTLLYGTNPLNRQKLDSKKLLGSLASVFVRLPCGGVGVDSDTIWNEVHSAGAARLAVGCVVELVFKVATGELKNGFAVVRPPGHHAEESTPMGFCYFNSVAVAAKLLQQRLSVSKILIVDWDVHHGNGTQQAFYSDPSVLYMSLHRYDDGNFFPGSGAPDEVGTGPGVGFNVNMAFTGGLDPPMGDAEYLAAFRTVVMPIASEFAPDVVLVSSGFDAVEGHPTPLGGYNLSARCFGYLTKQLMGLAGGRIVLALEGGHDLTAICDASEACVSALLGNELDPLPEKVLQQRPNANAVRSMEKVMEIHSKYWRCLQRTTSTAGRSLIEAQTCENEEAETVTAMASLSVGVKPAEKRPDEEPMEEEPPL

As for `O=C1NC(=O)/C(=C\c2ccc(OCC(=O)N3N=C(c4ccccc4)CC3c3ccc(Cl)c(Cl)c3)cc2)S1` (stereo unspecified), the IC50 in data set [1] was greater than 50 µM. In data set [2], the IC50 at 96 h is greater than 10 µM. Besides, the Tm in data set [3] was 56.7 °C.
In the case of `O=C1NC(=O)/C(=C\c2ccc(OCC(=O)N3N=C(c4ccc(F)cc4)CC3c3ccco3)cc2)S1` (stereo unspecified), in data set [4], the inhibition entry was “Active”. Also, in data set [5], the inhibition stood at 56.7%. The IC50 in data set [1] is greater than 50 µM; in [6], 5 µM; in data set [7] it was 18.8 µM; in [8] it was 19.5 µM; in data set [9], 46.3 µM; in [10], 28.4 µM. Also, the IC50 at 96 h in data set [2] was 0.7 µM.
As to `O=C1NC(=O)/C(=C\c2ccc(OCC(=O)N3N=C(c4ccc(F)cc4)CC3c3ccc(Cl)c(Cl)c3)cc2)S1` (stereo unspecified), the inhibition in data set [5] is 22.4%. For the same compound, the IC50 in [1] stood at 6.7 µM. The IC50 at 96 h in data set [2] worked out at 2 µM. Further, the Tm in [3] stood at 57.3 °C.
